Laboratory results taken from ChEMBL document CHEMBL3822428, “Design, Synthesis, and Biological Evaluation of Potential Prodrugs Related to the Experimental Anticancer Agent Indotecan (LMP400)” (J Med Chem, 2016).
The source made the active and inactive calls. The calls are words filed in the database; no cut-off is given here.

Assays:
[1] = Antiproliferative activity in human SF539 cells assessed as cell growth inhibition after 48 hrs by SRB assay; type: functional; details: SF-539, 48 h
Summary of the method: (§1)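 NCI-60 screen: cells exposed to compound at 100, 10, 1, 0.1 and 0.01 μM for 48 h, then sulforhodamine B staining. Optical density ratio to control plotted as percent growth versus log10 concentration; GI50 interpolated between points above and below 50% growth.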

[2] = biological target: T1, DNA topoisomerase 1 (Homo sapiens) (UniProt P11387); experiment: Inhibition of human recombinant Top1 expressed in baculovirus using [32P]-3-end labeled 117 bp DNA oligonucleotide as substrate assessed as enzyme mediated DNA cleavage after 20 mins by SDS-PAGE analysis relative to camptothecin; design: concentration or dose not given beside the values
T1 sequence (whole entry): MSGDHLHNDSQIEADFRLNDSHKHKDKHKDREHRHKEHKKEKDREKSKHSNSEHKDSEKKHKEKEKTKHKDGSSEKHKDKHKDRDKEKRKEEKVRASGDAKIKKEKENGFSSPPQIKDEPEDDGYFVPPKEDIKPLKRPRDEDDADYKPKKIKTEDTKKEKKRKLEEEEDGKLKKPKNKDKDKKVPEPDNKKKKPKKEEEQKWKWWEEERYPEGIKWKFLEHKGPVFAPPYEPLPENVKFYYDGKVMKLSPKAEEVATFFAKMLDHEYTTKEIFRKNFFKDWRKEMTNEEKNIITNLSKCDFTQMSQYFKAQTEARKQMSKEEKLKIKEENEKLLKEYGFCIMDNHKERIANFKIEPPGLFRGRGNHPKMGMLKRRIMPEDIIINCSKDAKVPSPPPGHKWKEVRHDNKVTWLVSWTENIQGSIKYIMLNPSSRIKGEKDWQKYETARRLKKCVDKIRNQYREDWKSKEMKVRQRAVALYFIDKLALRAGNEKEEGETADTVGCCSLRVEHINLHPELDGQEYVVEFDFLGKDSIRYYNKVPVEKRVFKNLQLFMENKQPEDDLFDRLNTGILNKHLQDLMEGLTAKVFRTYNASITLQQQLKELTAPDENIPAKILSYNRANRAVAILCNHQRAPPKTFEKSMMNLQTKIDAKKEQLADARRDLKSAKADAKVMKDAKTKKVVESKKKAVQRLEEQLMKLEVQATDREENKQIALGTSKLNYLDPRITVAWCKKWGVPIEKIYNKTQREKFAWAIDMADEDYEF
Summary of the method: (§2)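 Baculovirus-purified human recombinant Top1 with ~2 nM 117-bp oligonucleotide, 3'-end labeled by Klenow fill-in with [α-32P]dGTP. Stopped with 0.5% SDS and formamide dye; 20% denaturing PAGE, phosphoimager.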

[3] = test system: SN12C; experiment: Antiproliferative activity in human SN12C cells assessed as cell growth inhibition after 48 hrs by SRB assay; type: functional; summary of the method: as §1
[4] = Antiproliferative activity in human HOP62 cells assessed as cell growth inhibition after 48 hrs by SRB assay; type: functional; details: HOP-62, 48 h; summary of the method: as §1
[5] = Antiproliferative activity in human UACC62 cells assessed as cell growth inhibition after 48 hrs by SRB assay; type: functional; details: UACC-62, 48 h; summary of the method: as §1
[6] = Antiproliferative activity in human DU145 cells assessed as cell growth inhibition after 48 hrs by SRB assay; type: functional; details: DU-145, 48 h; summary of the method: as §1
[7] = test system: MCF7; experiment: Antiproliferative activity in human MCF7 cells assessed as cell growth inhibition after 48 hrs by SRB assay; type: functional; details: MCF7, 48 h; summary of the method: as §1
[8] = Antiproliferative activity in human HCT116 cells assessed as cell growth inhibition after 48 hrs by SRB assay; type: functional; details: HCT-116, 48 h; summary of the method: as §1
[9] = Antiproliferative activity in human […] cells assessed as cell growth inhibition after 48 hrs by SRB assay; type: functional; summary of the method: as §1
[10] = biological target: T1, DNA topoisomerase 1 (Homo sapiens); experiment: Inhibition of human recombinant Top1 expressed in baculovirus using [32P]-3-end labeled 117 bp DNA oligonucleotide as substrate assessed as enzyme mediated DNA cleavage at 0.1 to 100 uM after 20 mins by SDS-PAGE analysis relative to camptothecin; design: scale not given: the % may be the effect or the level left; summary of the method: as §2
[11] = Half life in rat plasma at 5 uM by LC-MS/MS analysis; type: ADME, cell-free
Summary of the method: (§3)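 Rat plasma at 37 °C with compound at 5 μM, duplicate runs alongside enalapril and warfarin controls. Aliquots taken at 0, 1, 3, 5 and 15 min into three volumes ice-cold methanol with propranolol internal standard, held ≥10 min at -20 °C, centrifuged. Parent quantified by LC-MS/MS in positive ion mode, expressed as % of time-zero concentration.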

[12] = test system: Plasma; experiment: Drug metabolism in rat plasma assessed as compound 9 formation at 5 uM after 15 mins by LC-MS/MS analysis; type: ADME, cell-free; details: 0.25 h; summary of the method: as §3
[13] = Drug uptake in RPMI1640 medium treated with2-Methoxy-6-(3-morpholinopropyl)-5,12-dioxo-6,12-dihydro-5H-[1,3]dioxolo[4,5:5,6]indeno[1,2-c]isoquinolin-3-yl Methyl Succinate by at 10 uM after 99 hrs by LC-MS analysis; type: physicochemical
Summary of the method: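 Compound (10 μM) incubated in cell-free RPMI 1640 medium at 37 °C for 99 h. Aliquot filtered and analysed by LC-MS, diode-array detection at 280 nm, flow 0.75 mL/min, for conversion to parent phenol.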

[14] = test system: Plasma; experiment: Drug uptake in rat plasma treated with of 2-Methoxy-6-(3-morpholinopropyl)-5,12-dioxo-6,12-dihydro 5H-[1,3]dioxolo[4,5:5,6]indeno[1,2-c]isoquinolin-3-yl Acetate after 15 mins by LC-MS/MS analysis; type: ADME, cell-free; details: 0.25 h; summary of the method: as §3

Row | SMILES | Activity [2] | GI50 [7] | Activity [10] | half-life at 5 µM [11] | Drug metabolism [12] | Drug uptake [13] | Drug uptake [14] | GI50 [1] | GI50 [3] | GI50 [4] | GI50 [5] | GI50 [6] | GI50 [8] | GI50 [9]
1 | COc1cc2c3c(n(CCCN4CCOCC4)c(=O)c2cc1OC(=O)c1cccnc1)-c1cc2c(cc1C3=O)OCO2 | 20% | < 10 nM |  |  |  |  |  | < 10 nM | < 10 nM | < 10 nM | < 10 nM | < 10 nM | < 10 nM | 15 nM
2 | COc1cc2c(=O)n(CCCN3CCOCC3)c3c(c2cc1OC(=O)c1ccccc1)C(=O)c1cc2c(cc1-3)OCO2 |  | 33 nM | 20% |  |  |  |  | 37 nM | 54 nM | 79 nM | 96 nM | 51 nM | 850 nM | 4570 nM
3 | COc1cc2c3c(n(CCCN4CCOCC4)c(=O)c2cc1OC(=O)N(C)C)-c1cc2c(cc1C3=O)OCO2 | 50% | < 10 nM |  |  |  |  |  | 21 nM | 25 nM | 32 nM | 17 nM | 32 nM | 26 nM | 105 nM
4 | COc1cc2c(=O)n(CCCN3CCOCC3)c3c(c2cc1OC(=O)N(C)C)C(=O)c1cc2c(cc1-3)OCO2 |  | 22 nM | 75% |  |  |  |  | 1860 nM | 2400 nM | 1700 nM | 4470 nM | 1550 nM | 6070 nM | 12000 nM
5 | COc1cc2c(=O)n(CCCN3CCOCC3)c3c(c2cc1OC(=O)c1cccnc1)C(=O)c1cc2c(cc1-3)OCO2 |  | < 10 nM | 75% |  |  |  |  | < 10 nM | < 10 nM | 12 nM | 22 nM | 13 nM | 30 nM | 295 nM
6 | COc1cc2c3c(n(CCCN4CCOCC4)c(=O)c2cc1OC(=O)c1ccccc1)-c1cc2c(cc1C3=O)OCO2 | 20% | 15 nM |  |  |  |  |  | 135 nM | 195 nM | 2140 nM | 59 nM | 724 nM | 5890 nM | 30900 nM

Further lines, with some results ahead:

Row | Activity [2] | GI50 [7] | Activity [10] | half-life at 5 µM [11] | Drug metabolism [12] | Drug uptake [13] | Drug uptake [14] | SMILES | GI50 [1] | GI50 [3] | GI50 [4] | GI50 [5] | GI50 [6] | GI50 [8] | GI50 [9]
7 | 20% | < 10 nM |  |  |  |  |  | COC(=O)CCC(=O)Oc1cc2c3c(n(CCCN4CCOCC4)c(=O)c2cc1OC)-c1cc2c(cc1C3=O)OCO2 | < 10 nM | < 10 nM | < 10 nM | < 10 nM | < 10 nM | 14 nM | 66 nM
8 |  | 209 nM | 50% |  |  |  |  | COc1cc2c3c(n(CCCN4CCOCC4)c(=O)c2cc1OS(=O)(=O)O)-c1cc2c(cc1C3=O)OCO2 | 263 nM | 355 nM | 389 nM | 263 nM | 417 nM | 389 nM | 1120 nM
9 | 100% | 374 nM |  |  |  |  |  | COc1cc2c3c(n(CCCN4CCOCC4)c(=O)c2cc1OC)-c1cc2c(cc1C3=O)OCO2 [INDOTECAN] | 40 nM |  |  | 30 nM |  |  | 74100 nM
10 | inactive | < 10 nM |  | 0.9 min | metabolite_detected |  |  | COc1cc2c3c(n(CCCN4CCOCC4)c(=O)c2cc1OC(C)=O)-c1cc2c(cc1C3=O)OCO2 | < 10 nM | < 10 nM | < 10 nM | < 10 nM | < 10 nM | < 10 nM | 269 nM
11 | 75% | < 10 nM |  |  |  | Active | Active | COc1cc2c3c(n(CCCN4CCOCC4)c(=O)c2cc1O)-c1cc2c(cc1C3=O)OCO2 | < 10 nM | < 10 nM | 10 nM | < 10 nM | < 10 nM | 20 nM | 30 nM
12 | inactive | < 10 nM |  |  |  |  |  | COC(=O)CCC(=O)Oc1cc2c(=O)n(CCCN3CCOCC3)c3c(c2cc1OC)C(=O)c1cc2c(cc1-3)OCO2 | < 10 nM | < 10 nM | 16 nM | 18 nM | 14 nM | 20 nM | 37 nM
13 |  | < 10 nM | 50% |  |  |  |  | COc1cc2c(=O)n(CCCN3CCOCC3)c3c(c2cc1OC(C)=O)C(=O)c1cc2c(cc1-3)OCO2 | < 10 nM | < 10 nM | 18 nM | 18 nM | < 10 nM | 29 nM | 138 nM
14 | 50% |  |  |  |  |  |  | COc1cc2c(=O)n(CCCN3CCOCC3)c3c(c2cc1O)C(=O)c1cc2c(cc1-3)OCO2 |  |  |  |  |  |  | 871 nM
